Assay results taken from ChEMBL document CHEMBL4715734, “Discovery of the Potent and Selective M1 PAM-Agonist N-[(3R,4S)-3-Hydroxytetrahydro-2H-pyran-4-yl]-5-methyl-4-[4-(1,3-thiazol-4-yl)benzyl]pyridine-2-carboxamide (PF-06767832): Evaluation of Efficacy and Cholinergic Side Effects” (J Med Chem, 2016).
pEC50, pIC50: −log10 of the molar value.

How the values were obtained:
[1] = Toxicity in dog assessed as emesis at 45 mg/kg, po using spray-dried dispersion formulation measured after 45 mins; assay type: organism-based, Canis lupus familiaris; conditions: in vivo, 0.75 h
How it was run: (§1)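 Dogs received single escalating oral doses as a spray-dried dispersion (10% drug loading with HPMCAS-M). The dispersion was suspended in 0.5 wt% methylcellulose/0.5 wt% HPMCAS in 20 mM tris buffer, pH 7.4. One dog per sex per dose was used, and clinical signs were recorded.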

[2] = biological target: T1, Muscarinic acetylcholine receptor M1 (Homo sapiens, UniProt P11229); experiment: Positive allosteric modulation of muscarinic M1 receptor (unknown origin) expressed in CHO cells assessed as increase in Ach-induced accumulation of inositol phosphate accumulation measured after 30 mins by HTRF assay; assay type: functional, cell-based
T1 sequence (P11229 whole entry): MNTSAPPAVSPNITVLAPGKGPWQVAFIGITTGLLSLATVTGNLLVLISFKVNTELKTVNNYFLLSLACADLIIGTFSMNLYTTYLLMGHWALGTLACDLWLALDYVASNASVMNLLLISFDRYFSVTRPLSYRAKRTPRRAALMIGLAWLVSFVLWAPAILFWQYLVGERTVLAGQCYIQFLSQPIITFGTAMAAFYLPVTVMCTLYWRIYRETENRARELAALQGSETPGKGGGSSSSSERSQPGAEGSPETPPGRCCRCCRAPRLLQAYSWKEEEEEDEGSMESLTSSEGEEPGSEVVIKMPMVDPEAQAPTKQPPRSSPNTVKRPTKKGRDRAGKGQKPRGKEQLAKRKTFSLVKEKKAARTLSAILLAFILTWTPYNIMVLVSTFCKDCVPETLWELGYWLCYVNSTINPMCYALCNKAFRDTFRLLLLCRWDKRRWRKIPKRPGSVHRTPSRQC

[3] = fCmax in rat at 3 mg/kg, po administered for 14 days; assay type: ADME, organism-based; conditions: in vivo, 336 h, time 14 day
How it was run: (§2)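 2-week repeat oral dosing in rats, 0.5% methylcellulose formulation; N=4/sex/dose; doses 3, 10, 30 (males)/15 (females) mg/kg; unbound exposures reported per dose and sex.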

[4] = Toxicity in dog assessed as emesis at 3 mg/kg, po using spray-dried dispersion formulation; assay type: organism-based, Canis lupus familiaris; conditions: in vivo; how it was run: as §1
[5] = fAUC (0 to 24 hrs) in dog at 15 mg/kg, po using spray-dried dispersion formulation; assay type: ADME, organism-based, Canis lupus familiaris; conditions: in vivo
[6] = fCmax in dog at 45 mg/kg, po using spray-dried dispersion formulation; assay type: ADME, organism-based, Canis lupus familiaris; conditions: in vivo
[7] = biological target: cGMP-dependent 3',5'-cyclic phosphodiesterase (Homo sapiens, UniProt O00408); experiment: Inhibition of PDE2A (unknown origin)
[8] = Toxicity in male Beagle dog assessed as decrease in QT interval at 3 mg/kg, po administered as single dose observed upto 9 hrs post last dose by telemetry; assay type: organism-based, Canis lupus familiaris; conditions: in vivo
How it was run: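 Crossover telemetry study in dogs at three oral doses (0.3, 1 and 3 mg/kg), N=4. Endpoints were blood pressure, maximum systolic left ventricular pressure, LV +dP/dt max, activity, heart rate, and RR, QT and QTc intervals, followed up to 9 h post dose.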

[9] = Fraction unbound in Wistar Han rat plasma; assay type: ADME
[10] = Ratio of fAUC in CD-1 mouse brain to plasma at 1 to 10 mg/kg, sc measured after 2 hrs by LC-MS/MS analysis; assay type: ADME, organism-based; conditions: brain and plasma, dose 1-10 mg/kg, read-out: Ratio AUC
[11] = Toxicity in rat assessed as increase in food intake at 10 mg/kg, po administered for 14 days; assay type: organism-based; conditions: in vivo, 336 h, time 14 day
How it was run: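 Two-week repeat-dose toxicity study in rats. Oral dosing in 0.5% methylcellulose at 3, 10, 30 (males)/15 (females) mg/kg, N=4/sex/dose. Food intake, body weight gain and histopathology were assessed.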

[12] = Unbound brain concentration in scopolamine-induced Wistar rat model at 0.32 mg/kg, po measured after 1 hr; assay type: ADME, organism-based; conditions: in vivo
[13] = Clearance in dog at 0.1 mg/kg, iv administered as single bolus dose; assay type: ADME, organism-based, Canis lupus familiaris; conditions: in vivo
[14] = biological target: Muscarinic acetylcholine receptor M3 (Homo sapiens, UniProt P20309); experiment: Positive allosteric modulation of muscarinic M3 receptor (unknown origin) assessed as increase in ACh-induced displacement of [3H]-NMS from M2 receptor
How it was run: (§3)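 Cell lines expressing M2 or M3 were used for [3H]NMS binding. Inhibition of binding by ACh was measured in the presence of fixed compound concentrations of 10, 3, 1, 0.3, 0.1 and 0 µM.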

[15] = Fraction unbound in cynomolgus monkey plasma; assay type: ADME, cell-free, Macaca fascicularis
[16] = Unbound plasma concentration in scopolamine-induced Wistar rat model at 0.1 mg/kg, po measured after 1 hr; assay type: ADME, organism-based; conditions: in vivo
[17] = biological target: T2, Muscarinic acetylcholine receptor M2 (Homo sapiens, UniProt P08172); experiment: Positive allosteric modulation of muscarinic M2 receptor (unknown origin) assessed as increase in ACh-induced displacement of [3H]-NMS from M2 receptor; how it was run: as §3
T2 sequence (P08172 whole entry): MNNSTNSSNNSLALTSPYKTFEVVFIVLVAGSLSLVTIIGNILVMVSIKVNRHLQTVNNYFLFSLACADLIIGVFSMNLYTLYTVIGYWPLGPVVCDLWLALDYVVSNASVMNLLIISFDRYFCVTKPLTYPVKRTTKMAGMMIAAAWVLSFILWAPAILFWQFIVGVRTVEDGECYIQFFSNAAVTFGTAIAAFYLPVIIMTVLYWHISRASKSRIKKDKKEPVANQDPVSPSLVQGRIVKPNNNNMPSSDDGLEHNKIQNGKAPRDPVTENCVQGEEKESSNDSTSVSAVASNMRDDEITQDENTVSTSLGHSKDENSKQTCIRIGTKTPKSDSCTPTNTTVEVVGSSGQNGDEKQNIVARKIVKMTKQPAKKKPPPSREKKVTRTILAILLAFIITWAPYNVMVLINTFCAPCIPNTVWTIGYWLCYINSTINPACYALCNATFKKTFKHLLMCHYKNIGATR

[18] = fAUC (0 to 24 hrs) in dog at 3 mg/kg, po using spray-dried dispersion formulation; assay type: ADME, organism-based, Canis lupus familiaris; conditions: in vivo
[19] = Toxicity in dog assessed as induction of mucoid feces at 15 mg/kg, po using spray-dried dispersion formulation; assay type: organism-based, Canis lupus familiaris; conditions: in vivo
[20] = In vivo positive allosteric modulation of muscarinic M1 receptor in CD1 mouse assessed as increase in ACh-induced IP-1 levels in […] tissue at 1 mg/kg, sc measured after 2 hrs by HTRF assay relative to baseline; assay type: functional
How it was run: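 Given sc as a solution in 5/15/80 DMSO/Solutol/water. Striatal IP1 was read 2 h after dosing and expressed as fold increase over baseline. Compound levels were measured in striatal tissue at 2 h (N=5/dose). Each animal's fold increase was plotted against its unbound brain concentration.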

[21] = Toxicity in dog assessed as salivation at 15 mg/kg, po using spray-dried dispersion formulation; assay type: organism-based, Canis lupus familiaris; conditions: in vivo
[22] = fCmax in dog at 15 mg/kg, po using spray-dried dispersion formulation; assay type: ADME, organism-based, Canis lupus familiaris; conditions: in vivo
[23] = fCmax in rat at 10 mg/kg, po administered for 14 days; assay type: ADME, organism-based; conditions: in vivo, 336 h, time 14 day; how it was run: as §2
[24] = biological target: T2, Muscarinic acetylcholine receptor M2; experiment: Positive allosteric modulation of human recombinant muscarinic M2 receptor stably expressed in HEK cells assessed as increase in ACh-induced cAMP accumulation up to 10 uM measured after 10 mins by GloSensor cAMP Assay; assay type: cell-based
[25] = Unbound brain concentration in scopolamine-induced Wistar rat model at 1 mg/kg, po measured after 1 hr; assay type: ADME, organism-based; conditions: in vivo

Chain of cGMP-dependent 3',5'-cyclic phosphodiesterase (O00408 whole entry): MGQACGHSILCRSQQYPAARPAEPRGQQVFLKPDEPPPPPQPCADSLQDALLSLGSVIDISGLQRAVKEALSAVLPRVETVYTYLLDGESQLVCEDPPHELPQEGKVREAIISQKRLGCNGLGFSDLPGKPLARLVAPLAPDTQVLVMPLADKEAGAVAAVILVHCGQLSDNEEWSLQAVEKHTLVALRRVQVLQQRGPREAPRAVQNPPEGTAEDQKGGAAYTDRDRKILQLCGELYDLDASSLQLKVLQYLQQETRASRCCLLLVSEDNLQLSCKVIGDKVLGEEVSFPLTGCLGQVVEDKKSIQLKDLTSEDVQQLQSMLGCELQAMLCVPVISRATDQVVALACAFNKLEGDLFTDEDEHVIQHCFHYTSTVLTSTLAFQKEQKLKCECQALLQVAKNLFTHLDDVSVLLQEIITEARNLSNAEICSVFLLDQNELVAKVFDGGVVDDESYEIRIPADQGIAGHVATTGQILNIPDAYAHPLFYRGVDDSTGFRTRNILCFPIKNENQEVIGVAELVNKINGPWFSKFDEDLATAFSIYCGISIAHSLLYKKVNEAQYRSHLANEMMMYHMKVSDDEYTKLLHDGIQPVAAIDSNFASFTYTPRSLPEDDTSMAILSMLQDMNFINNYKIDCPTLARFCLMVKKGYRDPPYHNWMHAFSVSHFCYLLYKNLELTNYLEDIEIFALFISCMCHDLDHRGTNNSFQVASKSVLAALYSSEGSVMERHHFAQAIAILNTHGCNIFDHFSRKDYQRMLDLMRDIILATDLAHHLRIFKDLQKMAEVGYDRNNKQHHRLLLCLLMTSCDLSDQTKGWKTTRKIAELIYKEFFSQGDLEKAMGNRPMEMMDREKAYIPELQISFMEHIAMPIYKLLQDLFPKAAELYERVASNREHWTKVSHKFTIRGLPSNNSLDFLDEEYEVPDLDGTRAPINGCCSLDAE
Chain of Muscarinic acetylcholine receptor M3 (P20309 whole entry): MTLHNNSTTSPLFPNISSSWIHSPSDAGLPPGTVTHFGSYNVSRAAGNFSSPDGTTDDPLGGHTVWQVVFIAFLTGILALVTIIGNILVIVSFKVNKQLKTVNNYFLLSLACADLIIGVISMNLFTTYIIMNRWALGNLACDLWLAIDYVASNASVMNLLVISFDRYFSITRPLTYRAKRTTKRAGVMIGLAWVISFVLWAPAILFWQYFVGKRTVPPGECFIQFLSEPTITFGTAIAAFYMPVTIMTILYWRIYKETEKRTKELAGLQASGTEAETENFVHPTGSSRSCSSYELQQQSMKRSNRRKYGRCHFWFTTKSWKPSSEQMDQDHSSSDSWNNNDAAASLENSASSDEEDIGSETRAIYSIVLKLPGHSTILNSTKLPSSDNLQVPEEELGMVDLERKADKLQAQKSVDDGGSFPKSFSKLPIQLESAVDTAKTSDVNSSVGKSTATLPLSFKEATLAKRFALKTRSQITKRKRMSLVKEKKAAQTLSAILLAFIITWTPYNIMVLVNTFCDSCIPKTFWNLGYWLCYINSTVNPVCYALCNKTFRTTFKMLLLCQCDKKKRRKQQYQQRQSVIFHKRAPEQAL

pEC50 [2]: 6.35
fCmax [3]: 195 nM
fAUC [5]: 7.765 µM·h
fCmax [6]: 952 nM
pIC50 [7]: 5.51
Fu [9]: 4.3%
Kp uu at 2 h [10]: 0.34
Drug uptake(free) [12]: 1.3 nM
clearance [13]: 2.73 mL/min/kg
Activity [14]: Not Active
Fu [15]: 3.2%
Cp(f) [16]: 0.9 nM
Activity [17]: Not Active
fAUC [18]: 5.242 µM·h
fCmax [22]: 1050 nM
fCmax [23]: 562 nM
Activity [24]: Not Active
Drug uptake(free) [25]: 6.7 nM
SMILES: Cc1cnc(C(=O)N[C@H]2CCOC[C@@H]2O)cc1Cc1ccc(-c2cscn2)cc1
Activity [1]: Toxic
Activity [4]: Toxic
Activity [8]: Toxic
Activity [11]: Non-Toxic
Activity [19]: Toxic
fold change (FC) [20]: 2
Activity [21]: Toxic
